Measured values collected from several papers.
Protocols differ between the studies behind these lines. pIC50: −log10 of the molar value.
Cell line: CCRF-CEM
Effect on: cell growth or viability

SMILES	assay	setting	pIC50
COc1cc(OC)cc(C(=O)c2cc3c(-c4ccccc4)c(O)ccc3o2)c1	–	72 h	5.02
COc1ccc(CCc2cc(C#N)c(N)s2)cc1	–	48 h	5.14
O=C1C(=Cc2ccccc2)CN(C(=O)CCCCCCC(=O)N2CC(=Cc3ccccc3)C(=O)C(=Cc3ccccc3)C2)CC1=Cc1ccccc1	–	72 h	5.64
COc1cccc(C(=O)c2cc3c(-c4ccccc4)c(OC)ccc3o2)c1	–	72 h	5.27
CCC[C@H](Nc1nc(-c2ccc(NC(=O)NCC)c(OC)c2)ncc1C)c1cccnc1	fluorescence	72 h	8.44
COc1ccc(C(=O)c2cc3c(-c4ccccc4)c(O)ccc3o2)cc1	–	72 h	6.06
O=C1NCCc2[nH]c(-c3ccncc3)cc21	–	–	5.60
COC(=O)c1cc(CCc2cc(OC)ccc2OC)sc1N	–	48 h	5.85
O=C1C(=Cc2ccccc2)CN(C(=O)CCCC(=O)N2CC(=Cc3ccccc3)C(=O)C(=Cc3ccccc3)C2)CC1=Cc1ccccc1	–	72 h	5.69
COC(=O)c1cc(-c2cc(OC)ccc2OC)sc1N	–	48 h	4.52
Cc1ccc(C=C2SC(=O)N(CC(=O)Nc3ccc(Cl)cc3C(F)(F)F)C2=O)cc1	MTT	48 h	4.50
O=C1C(=Cc2ccccc2)CN(C(=O)C=CC=CC(=O)N2CC(=Cc3ccccc3)C(=O)C(=Cc3ccccc3)C2)CC1=Cc1ccccc1	–	72 h	4.41
COc1ccc(/C=C\c2cc(OC)c(OC)c(OC)c2)cc1O	–	72 h	8.74
CCOC(=O)c1cc(CCc2ccc(OC)cc2)sc1N	–	48 h	5.72
O=C(CN1C(=O)SC(=Cc2ccc(F)cc2)C1=O)Nc1cccc(C(F)(F)F)c1	MTT	48 h	4.52
O=C1C(=Cc2ccccc2)CN(C(=O)C=CC(=O)N2CC(=Cc3ccccc3)C(=O)C(=Cc3ccccc3)C2)CC1=Cc1ccccc1	–	72 h	5.11
CCOC(=O)c1cc(CCc2ccccc2OC)sc1N	–	48 h	4.70
COc1cc(OC)cc(C(=O)c2cc3c(-c4ccccc4)c(OC)ccc3o2)c1	–	72 h	< 4.30
N#Cc1cc(CCc2ccccc2)sc1N	–	48 h	4.49
O=C(CN1C(=O)SC(=Cc2ccccc2)C1=O)Nc1nc2c(Cl)cccc2s1	MTT	48 h	4.45
COc1ccc(OC)c(CCc2cc(C#N)c(N)s2)c1	–	48 h	7.46
O=C(CN1C(=O)SC(=Cc2ccccc2)C1=O)Nc1ccc(F)cc1F	MTT	48 h	4.49
